Test system: HEK-293T
Test: Multiplex assay against HEK293T;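 on Population Tubulin-Different-Phenotype (%): share of the cells with healthy nuclei that show this phenotype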
Type: toxicity, cell-based
Details: human
Procedure, shortened: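 Cells stained live at seeding with Hoechst33342, BioTracker Green Microtubule Cytoskeleton Dye, MitoTracker Red and Annexin V Alexa Fluor 680 were imaged on a CQ1 microscope at 37°C and 5% CO2 after compound addition. Their classification by CellPathfinder machine-learning gating ran from Hoechst high-intensity objects versus normal cells, to healthy, pyknosed or fragmented nuclei among normal cells, to mitotic or apoptotic among pyknosed cells. Tubulin, mitochondrial-mass and membrane-permeability phenotypes are per cents of healthy-nucleus cells.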

[1] = 12 h, 1 µM, compound concentration 1 uM, replicate 1
[2] = 12 h, 1 µM, compound concentration 1 uM, replicate 2
[3] = 12 h, 10 µM, compound concentration 10 uM, replicate 1
[4] = 12 h, 10 µM, compound concentration 10 uM, replicate 2
[5] = 24 h, 1 µM, compound concentration 1 uM, replicate 1
[6] = 24 h, 1 µM, compound concentration 1 uM, replicate 2
[7] = 24 h, 10 µM, compound concentration 10 uM, replicate 1
[8] = 24 h, 10 µM, compound concentration 10 uM, replicate 2
[9] = 48 h, 1 µM, compound concentration 1 uM, replicate 1
[10] = 48 h, 1 µM, compound concentration 1 uM, replicate 2
[11] = 48 h, 10 µM, compound concentration 10 uM, replicate 1
[12] = 48 h, 10 µM, compound concentration 10 uM, replicate 2

SMILES: CNc1nc(NCc2ccc(NS(C)(=O)=O)cc2Cl)cc(-c2ccccn2)n1
- Population Apoptotic (%) [1]: 52%
- Population Fragmented Nuclei (%) [1]: 18%
- Population Healthy Nuclei (%) [1]: 36%
- Population Hoechst High Intensity Objects (%) [1]: 17%
- Population Membrane Permeable-Phenotype (%) [1]: 3%
- Population Mitochondria Different-Phenotype (%) [1]: 75%
- Population Mitotic Cells (%) [1]: 48%
- Population Normal (%) [1]: 82%
- Population Pyknosed Nuclei (%) [1]: 44%
- Population Tubulin-Different-Phenotype (%) [1]: 38%
- Total Cell Count [1]: 203
- Population Apoptotic (%) [2]: 14%
- Population Fragmented Nuclei (%) [2]: 6%
- Population Healthy Nuclei (%) [2]: 43%
- Population Hoechst High Intensity Objects (%) [2]: 2%
- Population Membrane Permeable-Phenotype (%) [2]: 6%
- Population Mitochondria Different-Phenotype (%) [2]: 18%
- Population Mitotic Cells (%) [2]: 85%
- Population Normal (%) [2]: 97%
- Population Pyknosed Nuclei (%) [2]: 50%
- Population Tubulin-Different-Phenotype (%) [2]: 23%
- Total Cell Count [2]: 273
- Population Apoptotic (%) [3]: 60%
- Population Fragmented Nuclei (%) [3]: 9%
- Population Healthy Nuclei (%) [3]: 25%
- Population Hoechst High Intensity Objects (%) [3]: 14%
- Population Mitochondria Different-Phenotype (%) [3]: 95%
- Population Mitotic Cells (%) [3]: 39%
- Population Normal (%) [3]: 85%
- Population Pyknosed Nuclei (%) [3]: 65%
- Population Tubulin-Different-Phenotype (%) [3]: 92%
- Total Cell Count [3]: 190
- Population Apoptotic (%) [4]: 25%
- Population Fragmented Nuclei (%) [4]: 4%
- Population Healthy Nuclei (%) [4]: 18%
- Population Hoechst High Intensity Objects (%) [4]: 4%
- Population Membrane Permeable-Phenotype (%) [4]: 0%
- Population Mitochondria Different-Phenotype (%) [4]: 50%
- Population Mitotic Cells (%) [4]: 74%
- Population Normal (%) [4]: 95%
- Population Pyknosed Nuclei (%) [4]: 76%
- Population Tubulin-Different-Phenotype (%) [4]: 73%
- Total Cell Count [4]: 189
- Population Apoptotic (%) [5]: 55%
- Population Fragmented Nuclei (%) [5]: 16%
- Population Healthy Nuclei (%) [5]: 52%
- Population Hoechst High Intensity Objects (%) [5]: 18%
- Population Membrane Permeable-Phenotype (%) [5]: 0%
- Population Mitochondria Different-Phenotype (%) [5]: 50%
- Population Mitotic Cells (%) [5]: 45%
- Population Normal (%) [5]: 81%
- Population Pyknosed Nuclei (%) [5]: 31%
- Population Tubulin-Different-Phenotype (%) [5]: 25%
- Total Cell Count [5]: 234
- Population Apoptotic (%) [6]: 16%
- Population Fragmented Nuclei (%) [6]: 4%
- Population Healthy Nuclei (%) [6]: 57%
- Population Hoechst High Intensity Objects (%) [6]: 5%
- Population Membrane Permeable-Phenotype (%) [6]: 7%
- Population Mitochondria Different-Phenotype (%) [6]: 14%
- Population Mitotic Cells (%) [6]: 83%
- Population Normal (%) [6]: 94%
- Population Pyknosed Nuclei (%) [6]: 37%
- Population Tubulin-Different-Phenotype (%) [6]: 31%
- Total Cell Count [6]: 355
- Population Apoptotic (%) [7]: 63%
- Population Fragmented Nuclei (%) [7]: 10%
- Population Healthy Nuclei (%) [7]: 29%
- Population Hoechst High Intensity Objects (%) [7]: 14%
- Population Membrane Permeable-Phenotype (%) [7]: 0%
- Population Mitochondria Different-Phenotype (%) [7]: 95%
- Population Mitotic Cells (%) [7]: 36%
- Population Normal (%) [7]: 85%
- Population Pyknosed Nuclei (%) [7]: 60%
- Population Tubulin-Different-Phenotype (%) [7]: 87%
- Total Cell Count [7]: 193
- Population Apoptotic (%) [8]: 34%
- Population Fragmented Nuclei (%) [8]: 3%
- Population Healthy Nuclei (%) [8]: 25%
- Population Hoechst High Intensity Objects (%) [8]: 6%
- Population Mitochondria Different-Phenotype (%) [8]: 88%
- Population Mitotic Cells (%) [8]: 65%
- Population Normal (%) [8]: 93%
- Population Pyknosed Nuclei (%) [8]: 71%
- Population Tubulin-Different-Phenotype (%) [8]: 95%
- Total Cell Count [8]: 177
- Population Apoptotic (%) [9]: 47%
- Population Fragmented Nuclei (%) [9]: 15%
- Population Healthy Nuclei (%) [9]: 64%
- Population Hoechst High Intensity Objects (%) [9]: 8%
- Population Membrane Permeable-Phenotype (%) [9]: 2%
- Population Mitochondria Different-Phenotype (%) [9]: 24%
- Population Mitotic Cells (%) [9]: 52%
- Population Normal (%) [9]: 91%
- Population Pyknosed Nuclei (%) [9]: 19%
- Population Tubulin-Different-Phenotype (%) [9]: 18%
- Total Cell Count [9]: 336
- Population Apoptotic (%) [10]: 14%
- Population Fragmented Nuclei (%) [10]: 5%
- Population Healthy Nuclei (%) [10]: 76%
- Population Hoechst High Intensity Objects (%) [10]: 3%
- Population Membrane Permeable-Phenotype (%) [10]: 5%
- Population Mitochondria Different-Phenotype (%) [10]: 7%
- Population Mitotic Cells (%) [10]: 85%
- Population Normal (%) [10]: 96%
- Population Pyknosed Nuclei (%) [10]: 18%
- Population Tubulin-Different-Phenotype (%) [10]: 26%
- Total Cell Count [10]: 601
- Population Apoptotic (%) [11]: 74%
- Population Fragmented Nuclei (%) [11]: 15%
- Population Healthy Nuclei (%) [11]: 29%
- Population Hoechst High Intensity Objects (%) [11]: 16%
- Population Membrane Permeable-Phenotype (%) [11]: 2%
- Population Mitochondria Different-Phenotype (%) [11]: 85%
- Population Mitotic Cells (%) [11]: 25%
- Population Normal (%) [11]: 83%
- Population Pyknosed Nuclei (%) [11]: 54%
- Population Tubulin-Different-Phenotype (%) [11]: 93%
- Total Cell Count [11]: 189
- Population Apoptotic (%) [12]: 61%
- Population Fragmented Nuclei (%) [12]: 5%
- Population Healthy Nuclei (%) [12]: 26%
- Population Hoechst High Intensity Objects (%) [12]: 5%
- Population Membrane Permeable-Phenotype (%) [12]: 7%
- Population Mitochondria Different-Phenotype (%) [12]: 76%
- Population Mitotic Cells (%) [12]: 38%
- Population Normal (%) [12]: 94%
- Population Pyknosed Nuclei (%) [12]: 67%
- Population Tubulin-Different-Phenotype (%) [12]: 82%
- Total Cell Count [12]: 202

— ChEMBL document CHEMBL4689842, “EUbOPEN Chemogenomics Library wave 1” (2021)
